Source: PubChem
Only some compounds are listed: those with a hit (about 3.8% of all), similar ones and a draw of the others.
TMEM16A act: activators or potentiators of mouse TMEM16A chloride channel; B-score at 10 µM; AID 623877; HEK293 TMEM16A/YFP-H148Q/I152L, iodide quench fluorescence; stronger effect = lower value; hit rate 0.3% among 340,000; Q8BHY3;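 active = fluorescence-ratio B-score plate-corrected deviation score at least 3 library SD below zero, with starting fluorescence score within 5 deviations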;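 note: channel opened by trigger with iodide after compound preincubation; score built on the fluorescence ratio of max minus min over baseline; more negative score means more quench and so TMEM16A activation or potentiation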
MC4R antag cAMP: human MC4R antagonism in cAMP assay. inhibition, % at 6.5 µM. hit rate 0.48% among 360,000. MC4R-expressing cells, MTII-stimulated cAMP, LANCE TR-FRET. P32245. AID 540295;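 active = inhibition above its plate's cutoff, the mean of tested wells on that plate plus 3 SD, cut at about 29% in these data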
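Material – human MC4R-expressing U2OS cells · Repeats – no replicates · Detection – TR-FRET with Eu-cAMP and labeled anti-cAMP, 671 nm · Times – compound 30 min, challenge 1 h, detection 1 h · Compound – single nominal compound dose of 6.5 µM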
MC4R ag barr: activates human MC4R beta-arrestin recruitment | activation, % at 8.9 µM | P32245 | AID 540308 | U2OS MC4R beta-arrestin complementation, luminescence; percent of melanotan II response, DMSO zero | hit rate 0.98% among 360,000;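 active = activation above a per-plate cutoff, the mean activation of sample wells on that plate plus 3 SD, cut at about 8% in these data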
Beta apoptosis: beta cell apoptosis inhibition; INS-1E cytokine-induced death, ATP luminescence, 48 h; percent of positive-control rescue, neutral wells zero; protection from apoptosis, % (test concentration not listed); hit rate 0.8% among 300,000;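 active = Every replicate reaches about 75%, or at least half do and their mean reaches it too, limit read from the data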;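 note: higher means more ATP so stronger rescue from cytokine killing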
CSC inhib: blocks cancer stem cells; cancer stem cell-like cells viability, luminescence; inhibition, % at 7.5 µM; hit rate 1.1% among 300,000; in the data active = inhibition above about 75%; tested in HMLE shEcad cells
TMEM16A inh: inhibitors of mouse TMEM16A calcium-activated chloride channel. Q8BHY3. HEK293 TMEM16A/YFP iodide influx fluorescence, ionomycin. hit rate 1.2% among 310,000. AID 588511. normalized B-score (activity score, 25-100; higher = stronger inhibition) at 10 µM;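 active = ratio plate-corrected score three or more library SD toward inhibition, starting fluorescence score within five deviations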;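 note: score derived from kinetic fluorescence span divided by baseline fluorescence per well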
TMEM16A reconf: TMEM16A (mouse) chloride channel inhibition, re-confirmation; shares compounds with TMEM16A inh; HEK293 TMEM16A/YFP-H148Q, iodide quench fluorescence; ionomycin added to raise cell calcium; inhibition, % at 10 µM; hit rate 39% among 2,300; AID 652189;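 active = mean duplicate percent inhibition, scaled so buffer wells are 0 and the reference blocker 100, over three buffer SD above buffer mean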
TMEM16A Ca cntr: calcium mobilization counter-screen hit for TMEM16A inhibitor series. AID 652231. shares compounds with TMEM16A inh. calcium response (% of ionomycin), % at 10 µM. hit rate 2% among 2,300. TMEM16A/YFP HEK293, Fluo4 calcium mobilization;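 active = duplicate-averaged calcium signal over 20% of the ionomycin maximum, relative to buffer baseline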;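 note: each well's signal is peak minus trough fluorescence divided by its pre-addition baseline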
Parental YFP cnt: parental YFP-HEK293 iodide quench counter-screen activity; shares compounds with TMEM16A inh; ionomycin; YFP ratio F(max-min)/F0 at 10 µM; 2,300 tested, under 10 active; AID 652233;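 active = yellow fluorescent protein signal ratio exceeding the buffer control mean by over 5 SD of those controls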;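 note: ratio is mean of duplicate wells from kinetic YFP trace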
ClC-1 rat inh: selectivity of TMEM16A inhibitors: inhibition of rat ClC-1 chloride channel; ratio percent, % at 10 µM; shares compounds with TMEM16A inh; 2,300 tested, under 10 active; CHO ClC-1-YFP, iodide influx fluorescence quench; iodide control reads 0, buffer control 100;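 active = duplicate-mean ratio percent above the mean of iodide-only control wells, which defines zero, plus 5 of their SD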;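 note: higher percent means stronger block of ClC-1 iodide influx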
Target sequence (P35524 whole entry, looked up): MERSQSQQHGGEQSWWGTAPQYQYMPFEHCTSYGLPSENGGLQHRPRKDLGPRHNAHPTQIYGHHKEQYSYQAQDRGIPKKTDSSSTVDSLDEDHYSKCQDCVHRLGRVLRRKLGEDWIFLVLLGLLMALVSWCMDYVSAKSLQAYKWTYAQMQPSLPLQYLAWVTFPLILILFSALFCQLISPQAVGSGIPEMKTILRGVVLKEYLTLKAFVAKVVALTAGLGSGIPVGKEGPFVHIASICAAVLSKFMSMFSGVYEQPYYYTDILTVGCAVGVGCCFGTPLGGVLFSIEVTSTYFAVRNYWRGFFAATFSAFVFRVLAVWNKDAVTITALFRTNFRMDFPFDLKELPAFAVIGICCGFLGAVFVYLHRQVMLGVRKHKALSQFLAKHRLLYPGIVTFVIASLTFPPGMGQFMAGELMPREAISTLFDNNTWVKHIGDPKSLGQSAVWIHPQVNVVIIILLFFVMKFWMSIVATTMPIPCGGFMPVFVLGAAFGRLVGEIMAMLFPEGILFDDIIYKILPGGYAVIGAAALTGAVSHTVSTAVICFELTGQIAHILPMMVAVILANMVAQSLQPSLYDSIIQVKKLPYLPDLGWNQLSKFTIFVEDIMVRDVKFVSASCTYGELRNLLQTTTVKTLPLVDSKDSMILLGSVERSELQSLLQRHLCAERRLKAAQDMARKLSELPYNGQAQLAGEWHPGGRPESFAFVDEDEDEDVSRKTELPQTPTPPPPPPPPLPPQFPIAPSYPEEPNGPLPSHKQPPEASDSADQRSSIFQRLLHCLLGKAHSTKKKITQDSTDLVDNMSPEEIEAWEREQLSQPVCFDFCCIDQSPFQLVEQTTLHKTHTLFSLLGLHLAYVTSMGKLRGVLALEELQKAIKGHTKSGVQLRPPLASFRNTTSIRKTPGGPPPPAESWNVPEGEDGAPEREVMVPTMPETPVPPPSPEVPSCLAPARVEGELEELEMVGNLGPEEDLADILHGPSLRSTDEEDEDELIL
Large screens that a line does not name were inactive (follow-up assays come after a bar, where shown).

O=C(CSc1nnc(CNc2ccc(F)cc2)n1Cc1ccco1)N1CCCC1	TMEM16A inh 25 | TMEM16A reconf inactive | TMEM16A Ca cntr inactive | Parental YFP cnt inactive | ClC-1 rat inh inactive
COc1cccc(/C=C/C(=O)OCC(=O)Nc2cccc(S(=O)(=O)NC3=NCCCCC3)c2)c1	none (no result: TMEM16A inh)
COc1ccccc1C(=O)Nc1ccnn1C1CCN(C2CCCCC2)CC1	none (no result: TMEM16A act, Beta apoptosis, CSC inhib, TMEM16A inh)
Cc1cccc(N2CCN(C(=O)CSCc3c(C)noc3C)CC2)c1C	TMEM16A inh 100 (no result: Beta apoptosis) | TMEM16A reconf 42% | TMEM16A Ca cntr inactive | Parental YFP cnt inactive | ClC-1 rat inh inactive
O=C(CC1C=Cc2ccccc2N1C(=O)c1ccccc1)c1ccccc1 (centres undefined)	TMEM16A inh 100 | TMEM16A reconf 19.5% | TMEM16A Ca cntr inactive | Parental YFP cnt inactive | ClC-1 rat inh inactive
CCN(CC)CCOc1ccc(Br)cc1	none
CCc1ccc([C@@H]2C[C@H]3[C@@H](CN2S(=O)(=O)c2ccc(C)cc2)C(=O)C[C@@H](c2ccccc2)N3S(=O)(=O)c2ccc(C)cc2)cc1	none (no result: TMEM16A act, Beta apoptosis, CSC inhib, TMEM16A inh)
CCOP(=O)(c1ccc(N(C)C)cc1)C(O)c1ccccc1OC (centres undefined)	TMEM16A inh 100 | TMEM16A reconf inactive | TMEM16A Ca cntr inactive | Parental YFP cnt inactive | ClC-1 rat inh inactive
CCCNC(=O)N(C)C[C@@H]1Oc2cc(Br)ccc2S(=O)(=O)N([C@@H](C)CO)C[C@H]1C	none (no result: TMEM16A act, Beta apoptosis, CSC inhib, TMEM16A inh)
Cc1cc(CC(=O)O)c2oc(-c3ccoc3)cc(=O)c2c1	none (no result: MC4R antag cAMP, MC4R ag barr)
CCOC(=O)N1CCN(Cc2nc(N)nc(Nc3ccc(Oc4ccccc4)cc3)n2)CC1	TMEM16A inh 25 (no result: Beta apoptosis) | TMEM16A reconf 17% | TMEM16A Ca cntr inactive | Parental YFP cnt inactive | ClC-1 rat inh inactive
CCOc1cc(/C=N/NC(=O)c2ccc(CN3CCOCC3)cc2)ccc1OCc1ccccc1	TMEM16A inh 25 | TMEM16A reconf 21% | TMEM16A Ca cntr inactive | Parental YFP cnt inactive | ClC-1 rat inh inactive
O=S(=O)(Nc1nc2ccccc2nc1Cl)c1ccc2ccccc2c1	TMEM16A inh 100 | TMEM16A reconf 28% | TMEM16A Ca cntr inactive | Parental YFP cnt inactive | ClC-1 rat inh inactive
COc1cccc(OCCN2CCN(c3ncnc4c3cnn4-c3ccccc3)CC2)c1	TMEM16A inh 100 (no result: Beta apoptosis) | TMEM16A reconf inactive | TMEM16A Ca cntr inactive | Parental YFP cnt inactive | ClC-1 rat inh inactive
CC1CC(C)CN(C(=O)CSc2ncnc3sccc23)C1 (centres undefined)	none (no result: TMEM16A inh)
COc1cccc(CC(=O)N2CCC(n3nccc3NC(=O)C3CCOC3)CC2)c1 (centres undefined)	none
CCOC(=O)c1c(NC(=O)CSc2nc3ccccc3o2)sc(C(C)=O)c1C	TMEM16A inh 100 (no result: Beta apoptosis, CSC inhib) | TMEM16A reconf 22% | TMEM16A Ca cntr inactive | Parental YFP cnt inactive | ClC-1 rat inh inactive
CSc1ccccc1NC(=O)Nc1ccccc1	TMEM16A inh 100 | TMEM16A reconf inactive | TMEM16A Ca cntr inactive | Parental YFP cnt inactive | ClC-1 rat inh inactive
CCOC(=O)C1CCN(C(=O)c2ccc3c(=O)n4nc(Nc5ccccc5OC)sc4nc3c2)CC1	none (no result: TMEM16A act, Beta apoptosis, CSC inhib, TMEM16A inh)
CC(C)n1c(-c2ccc(C(C)(C)C)cc2)n[nH]c1=S	TMEM16A inh 100 | TMEM16A reconf inactive | TMEM16A Ca cntr inactive | Parental YFP cnt inactive | ClC-1 rat inh inactive
Cc1nc(N2CCN(C(=O)c3ccco3)CC2)c2c3c(sc2n1)CCCC3	none
COc1ccc(CCNc2nc(-c3ccc(O)cc3)cs2)cc1OC	TMEM16A inh 100 | TMEM16A reconf 30% | TMEM16A Ca cntr inactive | Parental YFP cnt inactive | ClC-1 rat inh inactive
